# Key:
# Enterobacter cloacae = assay: Antibacterial activity against gram negative organism, […] (MA2646); format: functional
# Escherichia coli = assay: Antibacterial activity was determined against gram negative organism, E. coli(vogel); format: functional
# In short: (§1)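 MIC by standard microtitration against a panel of 10 representative Gram-negative and Gram-positive organisms; values reported in µg/mL.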
# Klebsiella pneumoniae = assay: Antibacterial activity was determined against gram negative organism, K. pneumoniae (MGH-2); format: functional; in short: as §1
# Pseudomonas aeruginosa = assay: Antibacterial activity was determined against gram negative organism, Pseudomonas aeruginosa (UI-18); format: functional; in short: as §1
# Bacteria = assay: Antibacterial activity was determined against gram negative organism, Providencia rettgeri. (M1771); format: functional; in short: as §1
# Streptococcus pneumoniae = assay: Antibacterial activity was determined against gram positive organism, Streptococcus pneumoniae (SV-1); format: functional; in short: as §1
# Enterococcus faecalis = assay: Antibacterial activity was determined against gram positive organism, Streptococcus faecalis (MGH-2); format: functional; in short: as §1
# Streptococcus pyogenes = assay: Antibacterial activity was determined against gram positive organism, Streptococcus pyogenes (C203); format: functional; in short: as §1
# Staphylococcus aureus [1] = assay: Antibacterial activity was determined against gram positive organism, Staphylococcus aureus (H228); format: functional; in short: as §1
# Staphylococcus aureus [2] = assay: Antibacterial activity was determined against gram positive organism, Staphylococcus aureus (UC76); format: functional; in short: as §1
# [3] = MIC ratio measured as the mean MICs of gram-negative bacteria; format: functional
# In short: (§2)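 Geometric mean of the MICs (µg/mL) over the Gram-negative or the Gram-positive strains of the 10-organism microtitration panel, calculated separately for each class.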
# [4] = MIC ratio measured as the mean MICs of gram-positive bacteria; format: functional; in short: as §2
# [5] = target: DNA gyrase (Escherichia coli) (UniProt P0AES6+P0AES4)
# Mus musculus [6] = assay: In vivo subcutaneous protective dose was determined in female charles river CD-1 mice infected with Streptococcus pneumoniae; format: functional; settings: sc, read-out: PD50
# In short: (§3)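 Acute lethal systemic infection model in mice; drug given by subcutaneous injection; potency read out as median protective dose (PD50), in mg/kg.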
# Mus musculus [7] = assay: In vivo oral protective dose was determined in female charles river CD-1 mice infected with Escherichia coli (vogel); format: functional; settings: for ED50: Mus musculus, po, read-out: PD50
# In short: (§4)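 Acute lethal systemic infection model in mice; drug given orally by gavage; potency read out as median protective dose (PD50), in mg/kg.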
# Mus musculus [8] = assay: In vivo oral protective dose was determined in female charles river CD-1 mice infected with Streptococcus pneumoniae; format: functional; settings: read-out: PD50; in short: as §4
# Mus musculus [9] = assay: In vivo subcutaneous protective dose was determined in female charles river CD-1 mice infected with Escherichia coli (vogel); format: functional; settings: sc, read-out: PD50; in short: as §3
Structure (SMILES),MIC (Enterobacter cloacae),MIC (Escherichia coli),MIC (Klebsiella pneumoniae),MIC (Pseudomonas aeruginosa),MIC (Bacteria),MIC (Streptococcus pneumoniae),MIC (Enterococcus faecalis),MIC (Streptococcus pyogenes),MIC (Staphylococcus aureus [1]),MIC (Staphylococcus aureus [2]),Ratio [3],Ratio [4],DNA cleavage [5],ED50 (Mus musculus [6]),ED50 (Mus musculus [7]),ED50 (Mus musculus [8]),ED50 (Mus musculus [9]),PD50 (Mus musculus [7])
CCn1cc(C(=O)O)c(=O)c2c(C)c(F)c(N3CCNCC3)cc21,0.2 µg/mL,0.1 µg/mL,0.4 µg/mL,1.6 µg/mL,0.4 µg/mL,3.1 µg/mL,1.6 µg/mL,6.3 µg/mL,3.1 µg/mL,0.4 µg/mL,0.35,2.08,3 µg/mL,–,–,–,–,–
Cc1c(F)c(N2CCC(C)(CN)C2)c(F)c2c1c(=O)c(C(=O)O)cn2C1CC1 (centres undefined),0.05 µg/mL,0.05 µg/mL,0.1 µg/mL,0.8 µg/mL,0.2 µg/mL,0.003 µg/mL,0.025 µg/mL,0.003 µg/mL,0.006 µg/mL,0.003 µg/mL,0.13,0.0053,3.75 µg/mL,–,–,–,–,–
CCn1cc(C(=O)O)c(=O)c2c(C)c(F)c(N3CCC(N)C3)cc21 (centres undefined),0.2 µg/mL,0.2 µg/mL,0.8 µg/mL,3.1 µg/mL,1.6 µg/mL,1.6 µg/mL,1.6 µg/mL,3.1 µg/mL,1.6 µg/mL,0.4 µg/mL,0.69,1.38,6.3 µg/mL,–,–,–,–,–
CC1CN(c2cc3c(cc2F)c(=O)c(C(=O)O)cn3C2CC2)CCN1 (centres undefined),–,–,0.05 µg/mL,0.4 µg/mL,0.1 µg/mL,0.2 µg/mL,0.4 µg/mL,0.2 µg/mL,0.4 µg/mL,0.1 µg/mL,0.066,0.23,–,12 mg/kg,1 mg/kg,39 mg/kg,0.4 mg/kg,–
NC1CCN(c2cc3c(cc2F)c(=O)c(C(=O)O)cn3C2CC2)C1 (centres undefined),–,0.025 µg/mL,–,0.2 µg/mL,0.1 µg/mL,0.1 µg/mL,–,–,–,–,0.057,0.075,0.1 µg/mL,–,3.4 mg/kg,–,0.5 mg/kg,3.4 mg/kg
Cc1c(F)c(N2CCNC(C)C2)c(F)c2c1c(=O)c(C(=O)O)cn2C1CC1 (centres undefined),0.025 µg/mL,0.025 µg/mL,0.05 µg/mL,0.4 µg/mL,0.1 µg/mL,0.025 µg/mL,0.1 µg/mL,0.05 µg/mL,0.025 µg/mL,0.013 µg/mL,0.066,0.033,3 µg/mL,11 mg/kg,0.75 mg/kg,12 mg/kg,0.4 mg/kg,–
CCNCC1CCN(c2cc3c(c(C)c2F)c(=O)c(C(=O)O)cn3-c2ccc(F)cc2F)C1 (centres undefined),0.8 µg/mL,0.4 µg/mL,0.8 µg/mL,3.1 µg/mL,1.6 µg/mL,0.025 µg/mL,0.2 µg/mL,0.025 µg/mL,0.1 µg/mL,0.025 µg/mL,1.05,0.05,0.75 µg/mL,–,–,–,–,–
Cc1c(F)c(N2CCNC(C)C2)cc2c1c(=O)c(C(=O)O)cn2C1CC1 (centres undefined) [GREPAFLOXACIN],0.025 µg/mL,0.013 µg/mL,0.05 µg/mL,0.8 µg/mL,0.2 µg/mL,0.025 µg/mL,0.1 µg/mL,0.05 µg/mL,0.1 µg/mL,0.025 µg/mL,0.6,2.07,3.75 µg/mL,8 mg/kg,1.5 mg/kg,24 mg/kg,0.5 mg/kg,–
O=C(O)c1cn(C2CC2)c2cc(N3CCNCC3)c(F)cc2c1=O [CIPROFLOXACIN],–,–,–,0.4 µg/mL,0.05 µg/mL,–,0.8 µg/mL,0.8 µg/mL,–,0.2 µg/mL,–,–,–,19 mg/kg,1 mg/kg,100 mg/kg,0.25 mg/kg,–
Cc1c(F)c(N2CCC(N)C2)cc2c1c(=O)c(C(=O)O)cn2C1CC1 (centres undefined),0.05 µg/mL,0.025 µg/mL,0.1 µg/mL,0.4 µg/mL,0.1 µg/mL,0.013 µg/mL,0.4 µg/mL,0.025 µg/mL,0.1 µg/mL,0.025 µg/mL,0.087,0.05,0.38 µg/mL,–,9.5 mg/kg,–,0.7 mg/kg,–
